Screening data from PubChem BioAssay.
Only some compounds are listed: those with a hit (about 3.2% of all), similar ones and a draw of the others.
DAX1 inh-1 = DAX1 (NR0B1) inhibitors on StAR promoter, primary screen, cell-based, luminescence, SF-1 (NR5A1), full-length DAX-1. 370,000 compounds, 1.1% hits. inhibition, % at 6.8 µM. HEK293T StAR-luciferase reporter, SF-1/DAX-1 repression relief. AID 652010, 2013;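 active = inhibition above the mean over all tested compounds plus 3 SD, cut at about 3.6% in these data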;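 also: 0% = DAX-1 cells with DMSO and 100% = cells lacking DAX-1 with DMSO; higher inhibition means more luminescence from relief of DAX-1 repression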
NR2E3 ag-1 = NR2E3 agonists in two-hybrid cells, primary screen, cell-based, luminescence, CHO-S, Gal4-NCOR/VP16-NR2E3; inhibition of corepressor binding, % at 3.98 µM; 360,000 compounds, 0.35% hits; AID 602229, 2012; Photoreceptor-specific nuclear receptor (Homo sapiens), Q9Y5X4; luciferase;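 active = inhibition above the mean of all tested compounds plus 3 SD, cut at about 70% in these data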;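 also: 0% = DMSO with NR2E3 transfected cells and 100% = cells lacking NR2E3 construct; higher means lower luciferase signal from less NR2E3 corepressor binding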
NR2E3 ag-2 = inhibitors of NR2E3-RetCOR corepressor binding, primary screen, NR2E3 agonist project, biochemical, TR-FRET, GST-NR2E3, biotin-RetCOR. 1536-well. Photoreceptor-specific nuclear receptor (Homo sapiens), Q9Y5X4. 320,000 compounds, 0.12% hits. AID 2300, 2010. inhibition of corepressor binding, % at 4.78 µM;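 active = percent inhibition above the cutoff of mean plus 3 SD of all tested compounds, set per screening campaign, cut at about 20% in these data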;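 also: 0% = DMSO wells and 100% = biotin wells as full block of FRET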
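System: GST-tagged NR2E3 plus biotinylated RetCOR corepressor; Amount: 1.35 nM GST-tagged NR2E3 final; Dosing: single nominal compound dose of 4.8 µM; Schedule: 5 h incubation at 4 °C; Technique: TR-FRET with europium anti-GST and streptavidin-D2, 340 nm excitation; Controls: biotin wells as high control, 0.6% DMSO wells as low control.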
SMARCA2 act = SMARCA2 (BRM) function activators, primary screen, cell-based, luminescence, high throughput; MG213 cells, MMTV-luciferase reporter, dexamethasone, overnight; activation, % at 9.1 µM; 370,000 compounds, 1% hits; AID 652017, 2013; in the data active = activation above about 7.8%;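 also: 0% = vehicle wells and 100% = reference activator wells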
GASC-1 inh = inhibitors of GASC-1 histone demethylase, primary screen, biochemical, fluorescence, DELFIA europium; Lysine-specific demethylase 4C (Homo sapiens), Q9H3R0; GST-JMJD2C(1-420) H3K9me3 demethylation; inhibition, % at 2.35 µM; 330,000 compounds, 0.069% hits; AID 2099, 2009;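 active = more than half of a compound's replicate wells show inhibition beyond 50%, single wells judged on their own value; inconclusive = some, but no more than half, of replicates pass 50% inhibition; inactive = no replicate passes 50% inhibition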;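 also: signal counts dimethyl H3K9 product captured on neutravidin plate; 0% = median of DMSO wells and 100% = 0.3 times that DMSO median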
Target sequence (Q9H3R0 1-420 limits assumed): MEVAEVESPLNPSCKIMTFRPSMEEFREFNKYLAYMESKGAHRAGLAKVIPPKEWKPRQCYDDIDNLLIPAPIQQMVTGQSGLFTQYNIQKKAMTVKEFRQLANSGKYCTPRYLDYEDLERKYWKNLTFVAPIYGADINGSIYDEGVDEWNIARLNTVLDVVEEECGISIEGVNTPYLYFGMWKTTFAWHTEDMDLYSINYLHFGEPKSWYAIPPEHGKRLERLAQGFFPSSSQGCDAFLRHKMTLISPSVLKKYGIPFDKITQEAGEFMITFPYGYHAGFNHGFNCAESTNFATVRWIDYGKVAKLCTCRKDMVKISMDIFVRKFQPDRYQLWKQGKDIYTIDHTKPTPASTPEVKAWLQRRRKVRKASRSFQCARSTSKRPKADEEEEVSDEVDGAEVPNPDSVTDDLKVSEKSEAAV
DAX1 inh-2 = DAX1 (NR0B1) inhibitors, primary screen, cell-based, HEK293, Gal4-DAX1, luciferase luminescence; Nuclear receptor subfamily 0 group B member 1 (Homo sapiens), P51843; HEK293 Gal4-DAX1 luciferase reporter; inhibition, % at 6.75 µM; 340,000 compounds, 0.99% hits;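 active = inhibition above the mean over all tested compounds plus 3 SD, cut at about 4.2% in these data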;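 also: 0% = DAX1-transfected cells with DMSO and 100% = empty-vector control cells with DMSO; inhibition shows as a rise in luminescence from relieved DAX1 repression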
Target sequence (P51843 207-470 limits assumed): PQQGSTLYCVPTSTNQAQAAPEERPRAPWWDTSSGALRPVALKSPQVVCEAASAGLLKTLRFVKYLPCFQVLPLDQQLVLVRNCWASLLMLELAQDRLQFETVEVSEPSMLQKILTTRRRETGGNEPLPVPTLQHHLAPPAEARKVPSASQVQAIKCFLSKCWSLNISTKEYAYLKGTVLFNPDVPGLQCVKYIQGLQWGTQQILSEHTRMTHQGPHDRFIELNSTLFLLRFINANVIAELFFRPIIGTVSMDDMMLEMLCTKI
Numbers without * were called inactive; ? = inconclusive; . = no result shown.

SMILES	DAX1 inh-1	NR2E3 ag-1	NR2E3 ag-2	SMARCA2 act	GASC-1 inh	DAX1 inh-2
CC(=O)NC(Cc1cccc(F)c1)C(=O)NC1CCN(C(=O)c2cccc(C)c2)CC1 (stereo not drawn)	0	-20	-2	-2	-12	5.4*
CCOC(=O)[C@]12CCCC=C1N(CCCOC)C(=O)[C@@H]2CC(=O)NCCCN1CCCC1=O	0	.	.	0	.	.
CN(Cc1ccccc1)S(=O)(=O)c1cccc(C(=O)OCc2ccccc2Cl)c1	1	.	.	0	.	.
Cc1cc(C(=O)OCC(=O)NCCc2ccccc2)c(C)o1	0	2	-1	2	2	5.1*
CN(C)c1ccc(/C=C2\SC(N3CCCCC3)=NC2=O)cc1	-1	-11	-4	0	-5	4.6*
Cc1ccnc2nc(C(=O)OCC(=O)c3ccc(NC(=O)CC(C)C)cc3)nn12	1	-42	.	5	-3	5.5*
O=C(c1ccccc1)c1cc[n+]([O-])cc1	0	19	-1	1	2	0
COC(=O)C1C2OC(C(Br)C2Br)C1C(=O)OC (stereo not drawn)	1	-19	.	4	.	0
CCOC(=O)[C@]12CCCC=C1N(Cc1ccc(OC)cc1)C(=O)[C@@H]2CC(=O)NCc1ccccc1	0	.	.	-2	.	.
CS(=O)(=O)Nc1cccc(-c2cnc3ccccc3n2)c1	1	-137	-2	6	4	4.3*
Cc1ccccc1CC(=O)N1CCC(n2nnc3ncccc32)CC1	1	.	.	1	.	.
CC(C)(C)c1ccc(S(=O)(=O)NCC(=O)N2CCN(c3ncccn3)CC2)cc1	-1	.	.	5	.	.
Cc1cnc(NC(=O)CSc2nnc(COc3ccccc3)o2)s1	0	-15	3	3	-4	0
COc1cc(CN2CCC(Cc3ccccc3)CC2)cc(OC)c1OC	0	-20	.	-1	0	5.1*
Brc1ccc(-c2noc(COc3ccc4c(c3)CCC4)n2)o1	2	-33	4	2	2	-1
C=CCN1C(=O)[C@@H](CC(=O)NCc2ccc(OC)c(OC)c2)[C@]2(C(=O)OCC)CCCCC/C=C/12	0	.	.	-2	.	.
Cc1ccc2nc3ccc(N4CCCCCCC4)nn3c(=O)c2c1	1	-122	3	4	-1	2
CC(=O)c1ccc(NC(=O)N2CCc3ccccc3C2)cc1	-3	-28	5	2	1	0
COC(=O)C(NC(C)=O)(Nc1ccc(C)cn1)C(F)(F)F (stereo not drawn)	0	-5	3	-7	-2	4.2*
C=C1C(=O)C=C2CN(C(=O)c3ccccc3)[C@@](Cc3ccc(F)cc3)(C(=O)OC)[C@@H]12	.	72*	0	.	8	-6
CCc1ccccc1NC(=O)C/C(C)=N/NC(=O)COc1ccccc1C	0	-8	1	-1	-17	0
Cc1ccc(S(=O)(=O)CC(=O)N(CCCN2CCOCC2)c2nc3c(F)cccc3s2)cc1	4.1*	-16	1	2	0	2
CCOC(=O)Cn1cc(CN2C(C(=O)OC)CN(Cc3ccc(OC)cc3)CCS2(=O)=O)nn1 (stereo not drawn)	1	.	.	-5	.	.
C/C(=N/NC(=O)c1cccs1)c1cccs1	2	-67	-1	2	15	7.1*
C#CCOCC1CN(c2ccccc2)C(=O)O1 (stereo not drawn)	-1	-2	.	0	.	4.2*
SMILES	DAX1 inh-1	NR2E3 ag-1	NR2E3 ag-2	SMARCA2 act	GASC-1 inh	DAX1 inh-2
COc1ccc(N2C(=O)C3C(c4ccc(OC)cc4O)NC(Cc4ccccc4)(C(=O)O)C3C2=O)cc1 (stereo not drawn)	0	-15	3	1	-1	7.6*
CC(C)C(=O)O/N=C1\CCS(=O)(=O)c2sccc21	0	20	4	-4	1	6.2*
CN(C)c1ncnc2c1ncn2C1OC(CO)C(O)C1O (stereo not drawn)	-2	22	3	-2	2	-3
O=c1nc(/C=C/c2ccc(O)c(O)c2)oc2ccccc12	.	-50	.	.	-24	4.8*
CCCCCCP(=O)(O)c1ccccc1	0	11	0	0	1	6.1*
Cc1occc1-c1nnc(SCC(=O)NCc2ccc(Cl)cc2)n1-c1ccccc1	-1	.	.	0	.	.
O=C(Cc1ccccc1F)Nc1nnc(-c2cccnc2)s1	2	.	.	-1	.	.
COc1cccc(C(=O)n2ccc3ccc(-c4ccc5ccn(Cc6ccccc6)c5c4)cc32)c1	0	.	.	-2	.	.
Cc1ccnc(NC(c2ccsc2)c2ccc3ccc(C)nc3c2O)c1 (stereo not drawn)	-2	-10	-6	7	-15	4.9*
CC(=O)N1CCN(C(=O)c2cc3c(s2)CCC(C)C3)CC1 (stereo not drawn)	3.9*	-51	.	3	.	2
Cc1c(C(=O)NNc2c(Cl)cccc2Cl)n(C)oc1=O	1	-14	-1	2	9	6.2*
CCN1CCN(C(=O)/C=C/c2ccc(C(C)C)cc2)CC1	0	8	2	-3	9	0
Cc1oc(-c2ccccc2Cl)nc1CS(=O)CC(=O)NC1CC1 (stereo not drawn)	-1	16	0	-2	-3	0
Cc1ccc2nc(NC(=O)C3CCCN(S(=O)(=O)c4cnc[nH]4)C3)sc2c1 (stereo not drawn)	3	-28	2	3	4	6.3*
CC(=O)c1ccc(NC(=O)CSc2nnc(Cn3c(=O)sc4ccccc43)n2C)cc1	0	-17	5	-2	-1	4.8*
CCOc1ccc(C=NNc2ccc(S(=O)(=O)Nc3ccccc3C(=O)O)cc2[N+](=O)[O-])cc1	.	7	.	.	6	-2
O=C(O)CN1C(=O)COc2cc(S(=O)(=O)N3CCCC3)ccc21	0	-3	-1	-2	3	5.8*
Cc1onc(-c2ccccc2)c1C(=O)Nc1ccc(NC(=O)c2c(-c3ccccc3)noc2C)cc1	0	-20	5	-1	5	5.1*
COC(=O)[C@]12C[C@H](CC(=O)NCc3ccc(OC)c(OC)c3)C(=O)N(Cc3cccc4ccccc34)C1=C[C@H](C1CCCC1)O[C@@H]2C	-1	.	.	-3	.	.
Cc1cccc(N2C(=O)CC(SC(=Nc3ccccc3)Nc3ccccc3)C2=O)c1 (stereo not drawn)	0	-8	2	0	-3	1
C#CCN1CC(N(C)CCOC(=O)CSc2ccccc2)CS1(=O)=O (stereo not drawn)	-1	.	.	-5	.	.
Cc1cc(Nc2ccc(F)c(Cl)c2)n2ncnc2n1	0	-18	2	1	-4	4.5*
